Activity calls are given as the source filed them. No cut-off for these calls is given here.
How the values were obtained:
HOP-92 = experiment: Cytotoxicity against human HOP-92 assessed as growth inhibition at 10 uM by NCI protocol relative to control; type: functional; settings: read-out: GI
Outline: (§1)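 Run by NCI as a single-dose screen at 10 μM across the sixty-cell-line panel, which covers nine human tumour tissue types. The read-out is percent growth inhibition of treated cells relative to untreated cells.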

T47D = experiment: Cytotoxicity against human T47D cells assessed as reduction in cell viability after 3 hrs by MTT assay
MDA-MB-435 = experiment: Cytotoxicity against human MDA-MB-435 assessed as growth inhibition at 10 uM by NCI protocol relative to control; type: functional, cell-based; outline: as §1

**Q.** Which inhibition of growth at 10 µM (HOP-92) does the source give for `O=c1cc(N2CCNCC2)c2ccccc2n1-c1ccccc1` here?
**A.** 17%

**Q.** And the IC50 (T47D)?
**A.** 92.1 µM

**Q.** What about the “growth inhibition (GI)” value (MDA-MB-435) of the same compound?
**A.** inactive
